Assay results from ChEMBL document CHEMBL1126989, “Synthesis and cytotoxicity of 1,6,7,8-substituted 2-(4'-substituted phenyl)-4-quinolones and related compounds: identification as antimitotic agents interacting with tubulin” (J Med Chem, 1993).
≈ marks a conversion by molar mass, not a printed value.

How the values were obtained:
A549 = experiment: Cytotoxicity in vitro expressed as 50% reduction in cell number after a 3-day incubation, in human lung carcinoma A-549 cell line; assay type: functional, cell-based; conditions: A549, 72 h
Procedure, shortened: (§1)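 Cell lines adapted to antibiotic-free RPMI-1640 with 10% fetal calf serum; ca. 1×10^5 cells per well, overnight stabilization, then serial dilutions added, quadruplicate per concentration; medium-only controls. After 3-4 days, MTT added and incubated overnight; formazan dissolved in DMSO, absorbance at 570 nm. EC50 calculated from two data points bracketing 50% growth inhibition. Actinomycin as positive control.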

L1210 (1565) = experiment: Cytotoxicity in vitro expressed as 50% reduction in cell number after a 3-day incubation, in murine leukemia L-1210 cell line; assay type: functional, cell-based; conditions: Mus musculus, 72 h; procedure, shortened: as §1
KB = experiment: Cytotoxicity in vitro expressed as 50% reduction in cell number after a 3-day incubation, in human epidermoid carcinoma KB cell line; assay type: functional, cell-based; conditions: 72 h; procedure, shortened: as §1
P388 = experiment: Cytotoxicity in vitro expressed as 50% reduction in cell number after a 3-day incubation, in murine leukemia P-388 cell line; assay type: functional, cell-based; conditions: Mus musculus, P388, 72 h; procedure, shortened: as §1
HCT-8 = experiment: Cytotoxicity in vitro expressed as 50% reduction in cell number after a 3-day incubation, in human ileocecal carcinoma HCT-8 cell line; assay type: functional, cell-based; conditions: HCT-8, 72 h; procedure, shortened: as §1
[1] = Percentage inhibition of colchicine binding(1: 1 ratio of inhibitor: colchicine); assay type: functional; conditions: concentration not given here
COLO 205 [2] = experiment: Inhibition of in vitro cell growth which reduces cell growth to 50% of level at start of experiment in colon COLO-205 cell line (<-4 in one experiment, >-4 in other experiment); assay type: functional, Homo sapiens
Procedure, shortened: (§2)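 NCI in vitro disease-oriented screen across about 60 human tumour cell lines. The value is the LC50-type level: the drug concentration that cuts cell number to 50% of the count at the start of the experiment. Values are averages of 2 assays.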

COLO 205 [3] = experiment: Inhibition of in vitro cell growth which reduces cell growth to level at start of experiment in colon COLO-205 cell line; assay type: functional, Homo sapiens
HCC 2998 [4] = experiment: Inhibition of in vitro cell growth which reduces cell growth to level at start of experiment in colon HCC2998 cell line; assay type: functional, Homo sapiens
HCC 2998 [5] = experiment: Inhibition of in vitro cell growth which reduces cell growth to 50% of level at start of experiment in colon HCC2998 cell line; assay type: functional, Homo sapiens; procedure, shortened: as §2
HT-29 [6] = experiment: Inhibition of in vitro cell growth which reduces cell growth to 50% of level at start of experiment in colon HT-29 cell line; assay type: functional, Homo sapiens; procedure, shortened: as §2
KM-20L2 [7] = experiment: (§3) Inhibition of in vitro cell growth which reduces cell growth to 50% of level at start of experiment in colon KM-20L2 cell line; assay type: functional, Homo sapiens; procedure, shortened: as §2
KM-20L2 [8] = experiment: (§4) Inhibition of in vitro cell growth which reduces cell growth to level at start of experiment in colon KM-20L2 cell line; assay type: functional, Homo sapiens
RPMI-7951 = experiment: Cytotoxicity in vitro expressed as 50% reduction in cell number after a 3-day incubation, in human melanoma RPMI-7951 cell line; assay type: functional, cell-based; conditions: RPMI-7951, 72 h; procedure, shortened: as §1
SF-539 [9] = experiment: Inhibition of in vitro cell growth which reduces cell growth to 50% of level at start of experiment in CNS SF-539 cell line(<-4 in one experiment, >-4 in other experiment); assay type: functional, Homo sapiens; procedure, shortened: as §2
SF-539 [10] = experiment: Inhibition of in vitro cell growth which reduces cell growth to level at start of experiment in CNS SF-539 cell line; assay type: functional, Homo sapiens
Tubulin beta chain = Tubulin beta chain (Bos taurus, UniProt Q6B856); experiment: Inhibition of tubulin polymerization; assay type: functional
Tubulin beta chain, sequence (Q6B856 whole entry): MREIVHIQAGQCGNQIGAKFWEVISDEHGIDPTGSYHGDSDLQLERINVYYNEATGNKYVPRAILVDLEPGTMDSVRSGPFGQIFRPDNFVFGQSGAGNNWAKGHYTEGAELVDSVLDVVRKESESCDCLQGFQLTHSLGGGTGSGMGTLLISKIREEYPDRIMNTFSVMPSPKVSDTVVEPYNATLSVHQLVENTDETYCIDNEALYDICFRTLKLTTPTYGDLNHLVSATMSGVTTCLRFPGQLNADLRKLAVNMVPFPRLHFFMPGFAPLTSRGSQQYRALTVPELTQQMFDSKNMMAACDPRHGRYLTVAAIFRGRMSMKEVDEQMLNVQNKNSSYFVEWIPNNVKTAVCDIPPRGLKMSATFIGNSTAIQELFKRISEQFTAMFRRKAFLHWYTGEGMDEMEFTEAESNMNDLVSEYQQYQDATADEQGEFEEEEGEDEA
Procedure, shortened: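 Bovine brain tubulin 1.0 mg/mL (10 μM) with 1.0 M repurified monosodium glutamate, 1.0 mM MgCl2, 4% DMSO and drug; preincubated 15 min at 37 °C, chilled, GTP added; turbidity at 350 nm after jump from 0 to 37 °C, followed 20 min.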

Tubulin (Bos taurus) [11] = biological target: T1, Tubulin (Bos taurus) (UniProt Q6B856+Q862L2+Q862F3); experiment: Percentage inhibition of colchicine binding(10:1 ratio of inhibitor: colchicine); assay type: protein assay; conditions: concentration not given here
Tubulin (Bos taurus) [12] = biological target: T1, Tubulin (Bos taurus); experiment: Percentage inhibition of colchicine binding(1:1 ratio of inhibitor: colchicine); assay type: protein assay; conditions: concentration not given here
HT-29 [13] = experiment: Inhibition of in vitro cell growth which reduces cell growth to level at start of experiment in colon HT-29 cell line; assay type: functional, Homo sapiens
COLO 205 [14] = experiment: Inhibition of in vitro cell growth which reduces cell growth to 50% of level at start of experiment in colon COLO-205 cell line; assay type: functional, Homo sapiens; procedure, shortened: as §2
[15] = as §3; assay type: functional, Homo sapiens; procedure, shortened: as §2
[16] = as §4; assay type: functional, Homo sapiens
SF-539 [17] = experiment: Inhibition of in vitro cell growth which reduces cell growth to 50% of level at start of experiment in CNS SF-539 cell line; assay type: functional, Homo sapiens; procedure, shortened: as §2
Tubulin (Bos taurus) [18] = biological target: T1, Tubulin (Bos taurus); experiment: Percentage inhibition of colchicine binding by derivatives of 2-phenyl-4-quinolone at the ratio of 10:1; assay type: protein assay; conditions: concentration not given here
Tubulin (Bos taurus) [19] = biological target: T1, Tubulin (Bos taurus); experiment: Percentage inhibition of colchicine binding by derivatives of 2-phenyl-4-quinolone at the ratio of 1:1; assay type: protein assay; conditions: concentration not given here

| SMILES | EC50 (A549) [µg/mL] | EC50 (L1210 (1565)) [µg/mL] | EC50 (KB) [µg/mL] | EC50 (P388) [µg/mL] | EC50 (HCT-8) [µg/mL] | EC50 (RPMI-7951) [µg/mL] | IC50 (Tubulin beta chain) [µM] | also measured |
| --- | --- | --- | --- | --- | --- | --- | --- | --- |
| CS(=O)(=O)Oc1cc(-c2ccccc2)nc2ccccc12 | 6.21 (≈ 20.7 µM) | 6.04 (≈ 20.2 µM) | 2.8 (≈ 9.35 µM) | > 10 | 5.6 (≈ 18.7 µM) |  |  |  |
| COc1ccc(/C=C\c2cc(OC)c(OC)c(OC)c2)cc1O |  |  |  |  |  |  |  | inhibition [1]: 97% |
| Oc1cc(-c2ccccc2)nc2cc(F)ccc12 | 0.96 (≈ 4.01 µM) | 0.16 (≈ 0.669 µM) | < 0.1 | 0.29 (≈ 1.21 µM) | 3.45 (≈ 14.4 µM) | 0.37 (≈ 1.55 µM) | 3.7 | LC50 (COLO 205 [2]): -4; TGI (COLO 205 [3]): -6.1; TGI (HCC 2998 [4]): -5.6; LC50 (HCC 2998 [5]): >-4; LC50 (HT-29 [6]): >-4; LC50 (KM-20L2 [7]): -5.6; TGI (KM-20L2 [8]): -6.3; LC50 (SF-539 [9]): >-4; TGI (SF-539 [10]): -6; inhibition (Tubulin (Bos taurus) [11]): 34%; inhibition (Tubulin (Bos taurus) [12]): 7%; TGI (HT-29 [13]): -5.6 |
| CC(C)Oc1cc(-c2ccccc2)nc2ccccc12 | > 10 | > 10 | 4.2 (≈ 15.9 µM) | > 10 | > 10 |  |  |  |
| COc1cccc2c(O)cc(-c3ccccc3)nc12 | 6.77 (≈ 26.9 µM) | 7.68 (≈ 30.6 µM) | 5.05 (≈ 20.1 µM) | > 10 | 0.55 (≈ 2.19 µM) | > 10 | > 40 |  |
| Oc1cc(-c2ccccc2)nc2ccc(Cl)cc12 | 0.51 (≈ 1.99 µM) | 0.5 (≈ 1.96 µM) | 0.49 (≈ 1.92 µM) | 0.84 (≈ 3.29 µM) | 0.7 (≈ 2.74 µM) | 0.64 (≈ 2.5 µM) | 3.2 | LC50 (COLO 205 [14]): -4; TGI (COLO 205 [3]): -5.6; TGI (HCC 2998 [4]): -5; LC50 (HCC 2998 [5]): >-5; LC50 (HT-29 [6]): >-4; LC50 [15]: -4; TGI [16]: -5.4; TGI (SF-539 [10]): -5.4; LC50 (SF-539 [17]): >-4; inhibition (Tubulin (Bos taurus) [18]): 21%; inhibition (Tubulin (Bos taurus) [19]): 6%; TGI (HT-29 [13]): -4.9 |
| CCCCOc1cc(-c2ccccc2)nc2ccccc12 | > 10 | > 10 | 3.8 (≈ 13.7 µM) | > 10 | > 10 |  |  |  |
| Oc1ccc2nc(-c3ccccc3)cc(O)c2c1 | 8.14 (≈ 34.3 µM) | 0.83 (≈ 3.5 µM) | 0.41 (≈ 1.73 µM) | 2.86 (≈ 12.1 µM) | 7.75 (≈ 32.7 µM) | 3.92 (≈ 16.5 µM) | 16 |  |
| CC(C)COc1cc(-c2ccccc2)nc2ccccc12 | > 10 | > 10 | > 4 | > 10 | > 10 |  |  |  |
| COc1cc([C@@H]2c3cc4c(cc3[C@H](O)[C@H]3COC(=O)[C@H]23)OCO4)cc(OC)c1OC [PODOFILOX] |  |  |  |  |  |  | 1.3 |  |
| CCOc1cc(-c2ccccc2)nc2ccccc12 | > 10 | > 10 | 6.7 (≈ 26.9 µM) | 6 (≈ 24.1 µM) | > 10 |  |  |  |
| COc1ccc2c(O)cc(-c3ccccc3)nc2c1 | 0.73 (≈ 2.91 µM) | 0.57 (≈ 2.27 µM) | 0.53 (≈ 2.11 µM) | 0.67 (≈ 2.67 µM) | 4.86 (≈ 19.3 µM) | 0.43 (≈ 1.71 µM) | 4.8 |  |
| Oc1ccc2c(O)cc(-c3ccccc3)nc2c1 | 0.81 (≈ 3.41 µM) | 0.45 (≈ 1.9 µM) | 0.55 (≈ 2.32 µM) | 0.81 (≈ 3.41 µM) | > 10 | 0.52 (≈ 2.19 µM) | 3.4 |  |
| CN(C)CCOc1cc(-c2ccccc2)nc2ccccc12 | > 10 | > 10 | > 4 | > 10 | > 10 |  |  |  |
